According to ChEMBL document CHEMBL2069303, “Stellettin A induces endoplasmic reticulum stress in murine B16 melanoma cells” (J Nat Prod, 2012):
≈ marks a conversion by molar mass, not a printed value. Calls of active or inactive are those of the source. No cut-off for these calls is given here.

Columns and labels:
[1] = system: B16-F10; assay: Induction of endoplasmic reticulum stress in C57BL/6J mouse B16F10 cells assessed as abnormally glycosylated TRP1 level at 0.6 ug/mL incubated for 12 hrs measured 1 hr post peptide N-glycosidase F-treatment by immunoblot analysis; format: functional, cell-based
Outline: (§1)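 Lysates of treated B16F10 cells were prepared in RIPA buffer. Protein (10 μg) was digested with 100 units endoglycosidase H or peptide N-glycosidase F at 37 °C for 1 h, then immunoblotted for TRP-1 to separate EndoH-sensitive and EndoH-resistant glycoforms.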

[2] = system: B16-F10; assay: Induction of endoplasmic reticulum stress in C57BL/6J mouse B16F10 cells assessed as immature TRP1 level at 0.6 ug/mL incubated for 12 to 24 hrs measured 1 hr post endoglycosidase H-treatment by immunoblot analysis; format: functional, cell-based; outline: as §1
[3] = system: B16-F10; assay: Cytotoxicity against C57BL/6J mouse B16F10 cells after 24 hrs by SRB assay; format: functional, cell-based; conditions: B16-F10, 24 h
Outline: (§2)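 B16F10 and TM3 cells in 96-well plates were exposed to serial dilutions (0.08–5 μg/mL) for 24 or 48 h. Proteins were fixed with 50% TCA, stained with 0.4% SRB in 1% acetic acid, rinsed with 1% acetic acid, and the dye was dissolved in 10 mM Tris base (pH 10.5). Absorbance was read at 570 nm. Triplicates in at least three separate experiments; IC50 from concentration–response.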

[4] = system: B16-F10; assay: Cytotoxicity against C57BL/6J mouse B16F10 cells after 48 hrs by SRB assay; format: functional, cell-based; conditions: B16-F10, 48 h; outline: as §2
[5] = system: B16-F10; assay: Induction of endoplasmic reticulum stress in C57BL/6J mouse B16F10 cells assessed as deglycosylated TRP1 level at 0.6 ug/mL after 24 hrs by immunoblot analysis; format: functional, cell-based
Outline: (§3)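 Treated B16F10 cells were PBS-washed and lysed in 50 mM Tris-Cl, 150 mM NaCl, 0.2% Triton X-100, aprotinin and PMSF, then spun at 4 °C. Protein was equalised by BCA. Lysates were run on 10% SDS-PAGE, transferred to PVDF, blocked with 2% gelatin and probed with specific primary antibodies (TRP-1 blots: 0–0.625 μg/mL for 24 h).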

[6] = system: B16-F10; assay: Induction of autophagy in C57BL/6J mouse B16F10 cells assessed as LC3-TYR colocalization at 0.625 to 2.5 ug/mL after 24 hrs by fluorescence microscopy; format: functional, cell-based
Outline: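 B16F10 cells on sterile coverslips were exposed to 0, 0.625, 1.25 or 2.5 μg/mL for 24 h, PBS-washed and paraformaldehyde-fixed. They were co-stained with anti-tyrosinase and anti-LC3, then AlexaFluor-488/594 secondary IgG. DAPI counterstain. Confocal microscopy used to score yellow overlap.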

[7] = system: B16-F10; assay: Induction of endoplasmic reticulum stress in C57BL/6J mouse B16F10 cells assessed as upregulation of HSC70 level at 0.625 ug/mL after 12 hrs by immunoblot analysis; format: functional, cell-based; outline: as §3
[8] = system: B16-F10; assay: Cytotoxicity against C57BL/6J mouse B16F10 cells assessed as cell viability after 24 hrs by SRB assay relative to control; format: functional
Outline: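 B16F10 cells (20 000/0.1 mL) were given serial concentrations (0.08–5 μg/mL) for 24 h. SRB read-out: TCA fixation, 0.4% SRB staining, acetic acid rinses, solubilisation in 10 mM Tris (pH 10.5), absorbance at 570 nm. Viability expressed relative to untreated control; triplicates in at least three experiments.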

[9] = system: B16-F10; assay: Induction of apoptosis in C57BL/6J mouse B16F10 cells assessed as Bcl2 activation at 0.6 ug/mL up to 48 hrs by immunoblot analysis; format: functional, cell-based
[10] = system: B16-F10; assay: Induction of endoplasmic reticulum stress in C57BL/6J mouse B16F10 cells assessed as upregulation of GRP78 level at 0.625 ug/mL after 12 hrs by immunoblot analysis; format: functional, cell-based; outline: as §3
[11] = system: B16-F10; assay: Induction of endoplasmic reticulum stress in C57BL/6J mouse B16F10 cells assessed as immature TRP1 level at 0.6 ug/mL after 24 hrs by immunoblot analysis; format: functional, cell-based; outline: as §3
[12] = Cytotoxicity against mouse TM3 cells after 48 hrs by SRB assay; format: functional, cell-based; conditions: TM3, 48 h; outline: as §2
[13] = system: B16-F10; assay: Decrease in TRP1 level in C57BL/6J mouse B16F10 cells assessed as depigmentation after 48 hrs; format: functional, cell-based
[14] = system: B16-F10; assay: Induction of endoplasmic reticulum stress in C57BL/6J mouse B16F10 cells assessed as upregulation of GRP78 level after 24 hrs by immunofluorescence staining method; format: functional, cell-based
Outline: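 B16F10 cells (20 000/mL) on gelatinized coverslips were treated with 0, 0.31, 0.625, 1.25 or 2.5 μg/mL for 24 h. Fixed in 4% paraformaldehyde and immunostained for GRP78, with Alexa-594-conjugated secondary IgG. DAPI counterstain; confocal imaging.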

[15] = system: HaCaT; assay: Selectivity ratio of IC50 for human HaCaT cells to IC50 for mouse TM3 cells; format: functional
[16] = system: B16-F10; assay: Induction of autophagy in C57BL/6J mouse B16F10 cells assessed as LC32 accumulation at 0.6 ug/mL by immunoblot analysis; format: functional, cell-based; outline: as §3
[17] = system: B16-F10; assay: Selectivity ratio of IC50 for mouse Melan-a cells to IC50 for mouse B16F10 cells; format: functional
[18] = system: B16-F10; assay: Induction of endoplasmic reticulum stress in C57BL/6J mouse B16F10 cells assessed as upregulation of HSC70 level at 0.625 ug/mL after 24 hrs by immunoblot analysis; format: functional, cell-based; outline: as §3
[19] = system: B16-F10; assay: Induction of endoplasmic reticulum stress in C57BL/6J mouse B16F10 cells assessed as upregulation of GRP78 level at 0.625 ug/mL after 24 hrs by immunoblot analysis; format: functional, cell-based; outline: as §3
[20] = Selectivity ratio of IC50 for mouse Melan-a cells to IC50 for mouse TM3 cells; format: functional
[21] = system: HaCaT; assay: Selectivity ratio of IC50 for human HaCaT cells to IC50 for mouse B16F10 cells; format: functional
[22] = system: HT-29; assay: Selectivity ratio of IC50 for human HT-29 cells to IC50 for mouse TM3 cells; format: functional
[23] = system: HT-29; assay: Selectivity ratio of IC50 for human HT-29 cells to IC50 for mouse B16F10 cells; format: functional

In the case of `C\C(=C/C=C/C(C)=C1/C(=O)C[C@H]2[C@@]3(C)CCC(=O)C(C)(C)[C@@H]3CC[C@]12C)c1ccc(C)c(=O)o1` [STELLETIN A], the Activity [1] was “Active”, the Activity [2] was “Active” and the IC50 [3] was 2 µg/mL (≈ 4.32 µM). The IC50 [4] was 0.15 µg/mL (≈ 0.324 µM), the Activity [5] was “Active” and the Activity [6] was “Active”. For the same molecule, the Activity [7] was “Active”, the Activity [8] was 70% and the Activity [9] was “inactive”. For the same molecule, the Activity [10] was “Active”, the Activity [11] was “Active” and the IC50 [12] was 0.8 µg/mL (≈ 1.73 µM). The Activity [13] was “Active”, the Activity [14] was “Dose-dependent effect” and the “Ratio IC50” value [15] was 10. The Activity [16] was “Active”, the “Ratio IC50” value [17] was 10 and the Activity [18] was “inactive”. The Activity [19] was “inactive”, the “Ratio IC50” value [20] was 10 and the “Ratio IC50” value [21] was 10. For the same molecule, the “Ratio IC50” value [22] was 10 and the “Ratio IC50” value [23] was 10.
